# Reference: ChEMBL document CHEMBL4130441, “Mortiamides A-D, Cyclic Heptapeptides from a Novel Mortierella sp. Obtained from Frobisher Bay” (J Nat Prod, 2017)
# Calls of active or inactive are those of the source. No cut-off for these calls is given here. Where a SMILES comes first, the peptide text is derived from it.
# Legend:
# [1] = system: BJ; experiment: Cytotoxicity against human BJ cells assessed as decrease in cell viability at 128 ug/ml after 24 hrs by Alamar blue assay; assay type: cell-based
# In short: (§1)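 Cells treated in 96-well culture plates in triplicate at 128 μg/mL. Viability measured 24 h after treatment with the redox dye Alamar Blue. Fluorescence read at 560/12 nm excitation and 590 nm emission, at time zero and 4 h after dye addition.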
# [2] = system: Keratinocyte; experiment: Cytotoxicity against human epidermal keratinocytes assessed as decrease in cell viability at 128 ug/ml after 24 hrs by Alamar blue assay; in short: as §1
# [3] = species on record: Homo sapiens; experiment: Cytotoxicity against human HTB-26 cells assessed as decrease in cell viability at 128 ug/ml after 24 hrs by Alamar blue assay; assay type: functional, cell-based; in short: as §1
# [4] = system: MCF7; experiment: Cytotoxicity against human MCF7 cells assessed as decrease in cell viability at 128 ug/ml after 24 hrs by Alamar blue assay; assay type: functional, cell-based; in short: as §1
# [5] = system: Staphylococcus aureus; experiment: Antimicrobial activity against methicillin-resistant Staphylococcus aureus ATCC 33591 at 128 ug/ml after 22 hrs by micro broth dilution assay; assay type: functional, organism-based
# In short: (§2)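 CLSI 96-well microbroth dilution, triplicate; tested at 128 μg/mL; strains MRSA ATCC 33591 and VRE E. faecium EF379; optical density read at time zero and after 22 h incubation to give growth inhibition.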
# [6] = system: Enterococcus faecium; experiment: Antimicrobial activity against vancomycin-resistant Enterococcus faecium EF379 at 128 ug/ml after 22 hrs by micro broth dilution assay; assay type: functional, organism-based; in short: as §2
# [7] = system: Staphylococcus warneri; experiment: Antimicrobial activity against Staphylococcus warneri ATCC 17917 at 128 ug/ml after 22 hrs by micro broth dilution assay; assay type: functional, organism-based
# In short: (§3)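 CLSI-standard 96-well broth microdilution, run in triplicate. Test concentration 128 μg/mL. Optical density read at time zero and at the final time point; growth inhibition calculated from the change after 22 h incubation.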
# [8] = system: Pseudomonas aeruginosa; experiment: Antimicrobial activity against Pseudomonas aeruginosa ATCC 14210 at 128 ug/ml after 22 hrs by micro broth dilution assay; assay type: functional, organism-based; in short: as §3
# [9] = system: Candida albicans; experiment: Antimicrobial activity against Candida albicans ATCC 14035 at 128 ug/ml after 22 hrs by micro broth dilution assay; assay type: functional, organism-based; in short: as §3
Structure (SMILES),Activity [1],Activity [2],Activity [3],Activity [4],Activity [5],Activity [6],Activity [7],Activity [8],Activity [9]
CC[C@@H](C)[C@H]1NC(=O)[C@H](Cc2ccccc2)NC(=O)[C@@H]([C@H](C)CC)NC(=O)[C@@H](C(C)C)NC(=O)[C@@H]([C@H](C)CC)NC(=O)[C@H]([C@@H](C)CC)NC(=O)[C@@H](C)NC1=O,Non-Toxic,Non-Toxic,inactive,inactive,inactive,inactive,inactive,inactive,inactive
"CC[C@@H](C)[C@H]1NC(=O)[C@@H](C)NC(=O)[C@H](Cc2ccccc2)NC(=O)[C@@H](CC(C)C)NC(=O)[C@@H](C(C)C)NC(=O)[C@H](Cc2ccccc2)NC(=O)[C@@H]([C@H](C)CC)NC1=O (HELM PEPTIDE1{F.[dA].[dI].[dI].F.[dV].[dL]}$PEPTIDE1,PEPTIDE1,1:R1-7:R2$$$V2.0)",Non-Toxic,Non-Toxic,inactive,inactive,inactive,inactive,inactive,inactive,inactive
"CC(C)[C@H]1NC(=O)[C@H](Cc2ccccc2)NC(=O)[C@@H](C(C)C)NC(=O)[C@@H](C(C)C)NC(=O)[C@@H](C(C)C)NC(=O)[C@H](Cc2ccccc2)NC(=O)[C@@H](Cc2ccccc2)NC1=O (HELM PEPTIDE1{F.[dV].[dF].F.[dV].[dV].[dV]}$PEPTIDE1,PEPTIDE1,1:R1-7:R2$$$V2.0)",Non-Toxic,Non-Toxic,inactive,inactive,inactive,inactive,inactive,inactive,inactive
"CC(C)C[C@@H]1NC(=O)[C@@H](C(C)C)NC(=O)[C@@H](C(C)C)NC(=O)[C@@H](C(C)C)NC(=O)[C@H](Cc2ccccc2)NC(=O)[C@@H](Cc2ccccc2)NC(=O)[C@@H](C(C)C)NC1=O (HELM PEPTIDE1{F.[dV].[dV].[dV].L.[dV].[dF]}$PEPTIDE1,PEPTIDE1,1:R1-7:R2$$$V2.0)",Non-Toxic,Non-Toxic,inactive,inactive,inactive,inactive,inactive,inactive,inactive
